Source: ChEMBL document CHEMBL3259569 (J Med Chem, 2014)
Calls of active or inactive are those of the source. The rule behind the calls is not given here.

What was measured:
MCF7 = assay: Cytotoxicity against human MCF7 cells by MTT assay; type: functional, cell-based
[1] = Cytotoxicity against human MKN45 cells by MTT assay; type: functional, cell-based; conditions: MKN-45
HT-29 = assay: Cytotoxicity against human HT-29 cells by MTT assay; type: functional, cell-based
HCT-116 [2] = assay: Induction of apoptosis in human HCT116 cells assessed as increase in p53 protein level at 0.1 to 3 uM after 24 hrs by immunoblotting analysis; type: functional, cell-based
HCT-116 [3] = assay: Cytotoxicity against p53 knock down human HCT116 cells at 0.1 to 3 uM after 72 hrs by MTT assay; type: functional, cell-based
HCT-116 [4] = assay: Induction of apoptosis in p53 knock down human HCT116 cells assessed as PARP cleavage at 1 uM after 24 hrs by immunoblotting analysis; type: functional, cell-based
HCT-116 [5] = assay: Induction of apoptosis in p53 knock down human HCT116 cells assessed as caspase-3 activation at 1 uM after 24 hrs by immunoblotting analysis; type: functional, cell-based
HCT-116 [6] = assay: Induction of apoptosis in human HCT116 cells assessed as accumulation at sub-G1 phase at 1 uM by propidium iodide staining-based flow cytometric analysis; type: functional, cell-based; conditions: TDE = time-dependent effect
In short: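 HCT116 cells exposed to 1 μM compound for varying time intervals; sub-G1 population quantified by flow cytometry.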

HCT-116 [7] = assay: Induction of apoptosis in human HCT116 cells assessed as caspase-3 activation after 24 hrs by Western blotting analysis; type: functional, cell-based
In short: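 HCT116 cells treated with indicated concentrations for 24 h; lysates probed by Western blot for caspase 3 and PARP cleavage.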

HCT-116 [8] = assay: Induction of apoptosis in human HCT116 cells assessed as caspase-3 activation at 3 uM after 24 hrs by Western blotting analysis in presence of Z-VAD-FMK; type: functional, cell-based
In short: (§1)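 HCT116 cells treated 24 h with 3 μM compound with or without 20 μM z-VAD-fmk pan-caspase inhibitor; caspase 3 and PARP assessed by Western blot.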

HCT-116 [9] = assay: Induction of apoptosis in human HCT116 cells assessed as PARP cleavage at 3 uM after 24 hrs by Western blotting analysis in presence of Z-VAD-FMK; type: functional, cell-based; in short: as §1
Histone deacetylase 1 = Histone deacetylase 1 (Homo sapiens, UniProt Q13547); assay: Inhibition of HDAC1 (unknown origin) using RHKK(Ac) (379 to 382) p53 peptide as substrate by fluorescence assay
Histone deacetylase 5 = Histone deacetylase 5 (Homo sapiens, UniProt Q9UQL6); assay: Inhibition of HDAC5 (unknown origin) by fluorescence assay
Histone deacetylase 9 = Histone deacetylase 9 (Homo sapiens, UniProt Q9UKV0); assay: Inhibition of HDAC9 (unknown origin) by fluorescence assay
In short: (§2)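 Run by a contract testing lab. Compounds were dissolved in DMSO and tested in 10-dose IC50 mode, using 3-fold serial dilution starting at 10 μM. IC50 was taken from the dose series.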

[10] = target: T1, Polyamine deacetylase HDAC10 (Homo sapiens, UniProt Q969S8); assay: Inhibition of HDAC10 (unknown origin) by fluorescence assay; in short: as §2
T1 sequence (Q969S8 whole entry): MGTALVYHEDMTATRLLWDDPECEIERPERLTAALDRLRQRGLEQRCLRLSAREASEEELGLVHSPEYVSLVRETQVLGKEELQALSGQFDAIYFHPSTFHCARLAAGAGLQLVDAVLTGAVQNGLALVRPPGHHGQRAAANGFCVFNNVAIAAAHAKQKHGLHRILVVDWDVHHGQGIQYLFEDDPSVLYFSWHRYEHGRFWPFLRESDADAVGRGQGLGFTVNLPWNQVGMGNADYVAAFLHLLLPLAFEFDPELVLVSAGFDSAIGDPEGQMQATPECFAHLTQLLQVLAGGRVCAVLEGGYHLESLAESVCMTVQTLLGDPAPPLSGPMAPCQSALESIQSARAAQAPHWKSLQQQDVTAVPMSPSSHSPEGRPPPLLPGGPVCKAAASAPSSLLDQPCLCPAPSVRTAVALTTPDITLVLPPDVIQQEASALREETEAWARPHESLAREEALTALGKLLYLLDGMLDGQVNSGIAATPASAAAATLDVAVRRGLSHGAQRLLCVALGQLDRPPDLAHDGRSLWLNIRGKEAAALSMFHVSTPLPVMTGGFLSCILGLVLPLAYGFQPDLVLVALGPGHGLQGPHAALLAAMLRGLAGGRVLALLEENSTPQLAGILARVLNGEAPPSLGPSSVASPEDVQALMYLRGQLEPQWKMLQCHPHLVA

HCT-116 [11] = assay: Antitumor activity against human HCT116 cells xenografted in nude athymic mouse assessed as tumor growth inhibition at 25 mg/kg/day, po after 2 to 16 days relative to control; type: functional; conditions: read-out: TGI
HCT-116 [12] = assay: Antitumor activity against human HCT116 cells xenografted in po dosed nude athymic mouse assessed as tumor growth inhibition after 2 to 16 days; type: functional, organism-based
Mus musculus [13] = assay: Toxicity in ICR mouse assessed as change in body weight at 400 to 1000 mg/kg, po treated for 7 days measured for 1 week; type: organism-based; parameters: dose 400-1000 mg/kg, route oral; conditions: in vivo, 168 h
In short: (§3)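 ICR mice fasted overnight, then given vehicle (0.2 mL/20 g) or compound orally at 400, 600 or 1000 mg/kg (n = 10/group) daily for 7 days, then monitored 1 week; weighed daily for 1 week, then twice weekly; 2/10 deaths defines toxic dose.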

Mus musculus [14] = assay: Toxicity in ICR mouse at 400 to 1000 mg/kg, po treated for 7 days measured for 1 week; type: organism-based; parameters: dose 400-1000 mg/kg, route oral; conditions: in vivo, 168 h; in short: as §3
[15] = AUC (0 to infinity) in ICR mouse at 2 mg/kg, iv by LC-MS/MS analysis; type: ADME, organism-based; parameters: time infinity, dose 2 mg/kg, route intravenous; conditions: plasma
[16] = Clearance in ICR mouse at 2 mg/kg, iv by LC-MS/MS analysis; type: ADME, organism-based; parameters: dose 2 mg/kg, route intravenous; conditions: in vivo
[17] = AUC (0 to infinity) in ICR mouse at 10 mg/kg, po by LC-MS/MS analysis; type: ADME, organism-based; parameters: time infinity, dose 10 mg/kg, route oral; conditions: plasma
[18] = Half life in ICR mouse at 10 mg/kg, po by LC-MS/MS analysis; type: ADME, organism-based; parameters: dose 10 mg/kg, route oral; conditions: in vivo
[19] = Tmax in ICR mouse at 10 mg/kg, po by LC-MS/MS analysis; type: ADME, organism-based; parameters: dose 10 mg/kg, route oral; conditions: in vivo
Histone deacetylase = assay: Inhibition of HDAC in human HeLa cell nuclear extract using Boc-Lys(Ac)-AMC as substrate after 30 mins by fluorimetric analysis; type: protein assay
KB = assay: Cytotoxicity against human KB cells by MTT assay; type: functional, cell-based
[20] = Cytotoxicity against human HONE1 cells by MTT assay; type: functional, cell-based
A549 = assay: Cytotoxicity against human A549 cells by MTT assay; type: functional, cell-based

Histone deacetylase 9, sequence (Q9UKV0 whole entry): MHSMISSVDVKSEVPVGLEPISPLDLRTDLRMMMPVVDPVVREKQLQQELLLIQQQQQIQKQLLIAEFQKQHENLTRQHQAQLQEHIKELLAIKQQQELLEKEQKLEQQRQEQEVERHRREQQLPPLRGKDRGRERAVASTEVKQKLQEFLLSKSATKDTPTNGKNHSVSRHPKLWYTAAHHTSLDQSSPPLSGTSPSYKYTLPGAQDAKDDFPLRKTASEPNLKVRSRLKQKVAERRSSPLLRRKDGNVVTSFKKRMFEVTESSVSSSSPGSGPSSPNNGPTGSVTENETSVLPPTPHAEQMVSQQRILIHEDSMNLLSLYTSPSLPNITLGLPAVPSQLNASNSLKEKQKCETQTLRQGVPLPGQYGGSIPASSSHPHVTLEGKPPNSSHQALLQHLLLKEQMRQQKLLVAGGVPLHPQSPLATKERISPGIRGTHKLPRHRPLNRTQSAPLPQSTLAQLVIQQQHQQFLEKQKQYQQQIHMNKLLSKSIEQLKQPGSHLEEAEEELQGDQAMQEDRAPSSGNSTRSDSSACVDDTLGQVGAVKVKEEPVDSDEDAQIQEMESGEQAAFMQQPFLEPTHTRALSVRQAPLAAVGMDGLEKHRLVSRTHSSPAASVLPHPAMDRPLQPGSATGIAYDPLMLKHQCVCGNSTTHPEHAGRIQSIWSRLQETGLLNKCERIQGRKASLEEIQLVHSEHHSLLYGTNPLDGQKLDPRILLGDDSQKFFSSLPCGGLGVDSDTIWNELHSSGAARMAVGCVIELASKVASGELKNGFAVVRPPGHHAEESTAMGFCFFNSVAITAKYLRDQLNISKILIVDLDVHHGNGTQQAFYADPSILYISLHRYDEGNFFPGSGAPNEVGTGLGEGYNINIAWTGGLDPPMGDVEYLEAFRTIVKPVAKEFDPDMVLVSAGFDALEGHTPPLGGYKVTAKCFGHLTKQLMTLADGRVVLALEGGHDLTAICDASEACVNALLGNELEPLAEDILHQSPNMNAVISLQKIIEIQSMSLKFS
Histone deacetylase 5, sequence (Q9UQL6 whole entry): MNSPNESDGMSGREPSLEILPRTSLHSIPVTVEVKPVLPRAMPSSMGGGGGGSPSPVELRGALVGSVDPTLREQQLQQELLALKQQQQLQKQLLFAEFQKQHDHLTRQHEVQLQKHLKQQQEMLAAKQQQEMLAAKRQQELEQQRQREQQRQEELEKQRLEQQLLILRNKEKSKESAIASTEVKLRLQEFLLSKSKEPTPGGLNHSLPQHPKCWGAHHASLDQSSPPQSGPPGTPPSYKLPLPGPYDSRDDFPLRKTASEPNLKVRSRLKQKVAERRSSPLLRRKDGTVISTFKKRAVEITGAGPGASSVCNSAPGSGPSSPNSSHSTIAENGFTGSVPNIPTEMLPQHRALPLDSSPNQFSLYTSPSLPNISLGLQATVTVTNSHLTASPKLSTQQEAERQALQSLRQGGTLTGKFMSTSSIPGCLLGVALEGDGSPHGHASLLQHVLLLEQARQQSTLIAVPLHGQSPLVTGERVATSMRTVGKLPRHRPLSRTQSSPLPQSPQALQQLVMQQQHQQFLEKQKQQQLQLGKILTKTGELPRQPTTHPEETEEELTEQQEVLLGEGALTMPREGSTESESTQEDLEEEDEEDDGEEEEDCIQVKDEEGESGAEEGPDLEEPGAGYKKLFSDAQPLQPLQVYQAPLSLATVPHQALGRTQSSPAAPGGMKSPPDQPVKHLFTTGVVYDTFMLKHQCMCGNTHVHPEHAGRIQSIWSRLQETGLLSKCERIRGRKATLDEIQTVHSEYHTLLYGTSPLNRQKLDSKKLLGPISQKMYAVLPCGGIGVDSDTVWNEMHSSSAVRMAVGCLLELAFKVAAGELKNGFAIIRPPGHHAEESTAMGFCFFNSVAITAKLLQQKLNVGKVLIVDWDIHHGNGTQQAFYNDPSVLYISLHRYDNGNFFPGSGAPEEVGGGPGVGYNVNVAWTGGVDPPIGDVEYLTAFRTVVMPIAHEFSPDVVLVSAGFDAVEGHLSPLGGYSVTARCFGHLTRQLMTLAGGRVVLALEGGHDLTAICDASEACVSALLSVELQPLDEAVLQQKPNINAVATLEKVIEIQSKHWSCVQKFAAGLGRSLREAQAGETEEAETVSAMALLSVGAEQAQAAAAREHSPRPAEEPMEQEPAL
Histone deacetylase 1, sequence (Q13547 whole entry): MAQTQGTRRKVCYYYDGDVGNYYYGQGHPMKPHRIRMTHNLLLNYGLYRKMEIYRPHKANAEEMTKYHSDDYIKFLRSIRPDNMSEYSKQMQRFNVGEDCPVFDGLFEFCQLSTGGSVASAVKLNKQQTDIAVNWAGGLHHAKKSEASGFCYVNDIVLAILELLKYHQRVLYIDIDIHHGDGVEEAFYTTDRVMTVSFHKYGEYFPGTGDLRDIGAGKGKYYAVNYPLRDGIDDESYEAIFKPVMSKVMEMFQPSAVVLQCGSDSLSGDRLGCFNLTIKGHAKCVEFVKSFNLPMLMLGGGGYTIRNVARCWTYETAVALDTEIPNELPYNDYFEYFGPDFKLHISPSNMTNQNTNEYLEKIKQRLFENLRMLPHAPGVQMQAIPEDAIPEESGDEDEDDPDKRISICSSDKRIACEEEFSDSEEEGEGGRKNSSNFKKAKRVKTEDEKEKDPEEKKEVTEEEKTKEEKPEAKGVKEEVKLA

O=C(/C=C/c1cccc(S(=O)(=O)n2ccc3cccnc32)c1)NO
IC50 (MCF7): 1330 nM
IC50 [1]: 2510 nM
IC50 (HT-29): 1240 nM
Activity (HCT-116 [2]): Active
Activity (HCT-116 [3]): inactive
Activity (HCT-116 [4]): inactive
Activity (HCT-116 [5]): inactive
Activity (HCT-116 [6]): tde
Activity (HCT-116 [7]): Dose-dependent effect
Activity (HCT-116 [8]): inactive
Activity (HCT-116 [9]): inactive
IC50 (Histone deacetylase 1): 310 nM
IC50 (Histone deacetylase 5): 8730 nM
IC50 (Histone deacetylase 9): 5340 nM
IC50 [10]: 4130 nM
inhibition in vivo at 25 mg/kg/day (HCT-116 [11]): 55.8%
TGI (HCT-116 [12]): Dose-dependent effect
Activity (Mus musculus [13]): Non-toxic
Activity (Mus musculus [14]): Non-toxic
AUC(0-inf) [15]: 289 ng·h/mL
clearance [16]: 127 mL/min/kg
AUC(0-inf) [17]: 466 ng·h/mL
half-life [18]: 2.4 h
Tmax [19]: 0.3 h
IC50 (Histone deacetylase): 100 nM
IC50 (KB): 760 nM
IC50 [20]: 1200 nM
IC50 (A549): 1330 nM
